# Screening results: PubChem, several laboratories
# Hits are enriched below; roughly 5.8% of the tested compounds scored in any of these assays.
# Cl transport mod – modulates chloride dependent transport by human KCC2. 190,000 compounds, 2.2% hits. KCC2 cells, thallium flux FluoZin-2 fluorescence. AID 1456. Q9H2X9. B-score of Tl+ flux slope (higher = more flux/activation; lower = inhibition) at 10 µM;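 active = thallium flux slope and its plate-corrected score both differing from the plate sample mean at a set confidence after two filtering rounds, in either direction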;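 note: slope of fluorescence scaled to starting intensity during 10 to 20 s after thallium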
# ROMK mod – modulates human ROMK potassium channel activity; Tet-inducible ROMK, thallium flux fluorescence; actives lie on both sides; B-score at 10 µM; 130,000 compounds, 2% hits; AID 1918;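 active = signal ratio slope over the read window, or its plate-corrected B-score, at least 3 SD from the plate mean, either direction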;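 note: B-score of the F/F0 ratio slope over 7 to 12 s after thallium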
# Target sequence (P48048 whole entry, looked up): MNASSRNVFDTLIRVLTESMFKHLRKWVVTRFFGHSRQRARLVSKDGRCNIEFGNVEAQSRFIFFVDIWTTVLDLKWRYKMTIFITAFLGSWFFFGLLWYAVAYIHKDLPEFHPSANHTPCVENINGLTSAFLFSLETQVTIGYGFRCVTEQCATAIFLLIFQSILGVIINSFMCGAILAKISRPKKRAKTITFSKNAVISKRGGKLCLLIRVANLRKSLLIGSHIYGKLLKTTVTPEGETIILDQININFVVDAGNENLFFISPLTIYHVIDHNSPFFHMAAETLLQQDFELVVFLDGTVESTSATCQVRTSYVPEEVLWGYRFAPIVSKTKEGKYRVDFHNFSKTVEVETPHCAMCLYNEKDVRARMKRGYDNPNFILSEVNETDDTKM
# 14-3-3 Bad PPI – disrupts binding of bovine 14-3-3 zeta to phospho-Bad peptide; P63103; TR-FRET 14-3-3zeta/Dy647-pBad peptide displacement, 1 h; inhibition, % at 21.7 µM; 220,000 compounds, 0.71% hits;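 active = inhibition above about 70%, limit read from the data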;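 note: 0% = full 14-3-3 plus peptide FRET controls and 100% = background without 14-3-3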
# Target sequence (P63103 whole entry, looked up): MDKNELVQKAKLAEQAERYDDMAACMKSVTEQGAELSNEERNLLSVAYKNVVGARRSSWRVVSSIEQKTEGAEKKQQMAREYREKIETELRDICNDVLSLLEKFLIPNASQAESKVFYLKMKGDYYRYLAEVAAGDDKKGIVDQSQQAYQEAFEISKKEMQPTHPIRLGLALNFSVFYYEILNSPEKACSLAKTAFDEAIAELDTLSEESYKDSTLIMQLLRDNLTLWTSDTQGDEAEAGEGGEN
# p47phox inh – inhibitors of human p47phox binding. P14598. p47phox/p22phox peptide binding, fluorescence polarization, 2 h. inhibition, % at 24.7 µM. 220,000 compounds, 0.53% hits;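 active = inhibition above about 30%, limit read from the data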;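 note: 0% = p47phox with labelled peptide and 100% = labelled peptide alone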
# WT yeast gro inh – growth inhibition of WT yeast, mitochondrial fusion screen. mitochondrial fusion phenotypic screen, WT strain. inhibition, % at 10 µM. 190,000 compounds, 2.1% hits; in the data active = inhibition above about 58%; tested in S. cerevisiae
# RBBP9 inh – human RBBP9 hydrolase inhibition; O75884; recombinant RBBP9, FP-Rh probe fluorescence polarization; inhibition, % at 7.94 µM; 220,000 compounds, 0.2% hits; AID 1515;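 active = inhibition above the campaign mean of all tested compounds plus 3 SD, cut at about 14% in these data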;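 note: plate controls were DMSO wells with RBBP9 for no effect and wells lacking RBBP9 protein for full effect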
# Target sequence (O75884 whole entry, looked up): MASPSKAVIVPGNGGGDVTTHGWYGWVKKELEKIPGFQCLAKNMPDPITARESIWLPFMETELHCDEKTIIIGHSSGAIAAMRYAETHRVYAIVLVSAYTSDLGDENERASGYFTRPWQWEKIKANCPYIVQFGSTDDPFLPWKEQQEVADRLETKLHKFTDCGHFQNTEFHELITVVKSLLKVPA
#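 Material: RBBP9 protein. Amount: RBBP9 at 2.5 µM in dispensed solution, before mixing. Schedule: 30 min then 45 min, 25 °C. Medium: Tris buffer pH 8.0, NaCl, Pluronic. Measured by: fluorescence polarization. Measure: percent inhibition from mP, scaled between DMSO and no-protein wells. Replication: one well per compound.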
# KCC2 sec1 – KCC2 (human) modulation, secondary assay; shares compounds with Cl transport mod; HEK293-KCC2, thallium flux, FluoZin2 fluorescence; stronger effect = higher value; normalised thallium flux (F/F0 slope) at 10 µM; 3,700 compounds, 15% hits; AID 1713;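 active = thallium flux slope above the same plate's solvent-only control mean plus 3 SD; inconclusive = the two replicate wells disagree; inactive = no significant difference from solvent-only control wells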
# KCC2 bumet counter – thallium flux persisting under bumetanide in KCC2 cells, counter-screen secondary assay; HEK293-KCC2 + bumetanide/ouabain, thallium flux FluoZin2; stronger effect = higher value; shares compounds with Cl transport mod; AID 1714; 3,700 compounds, 49% hits; normalized thallium flux at 10 µM;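 active = thallium entry rate above the same plate's blocked-transporter control wells by more than 3 SD; inconclusive = the two repeat wells disagree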;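 note: raw slope of fluorescence over initial fluorescence between 10 and 20 s after thallium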
# KCC2 sec2 – KCC2 (human) modulation, second secondary assay | HEK293-KCC2, thallium flux FluoZin2 fluorescence; actives lie on both sides; F/F0 rise rate, 10–20 s post-thallium | 3,700 compounds, 23% hits | normalized thallium flux at 10 µM | shares compounds with Cl transport mod;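 active = thallium flux slope more than 3 SD above or below the plate's solvent-only control mean, mostly below; inconclusive = the two repeat wells disagreed; inactive = no significant shift from solvent-only controls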;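 note: raw slope with 0.1% DMSO as baseline and bumetanide as block control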
# HEK counter1 – parental HEK flux effect, counter-screen; shares compounds with Cl transport mod; HEK293 parental cells, thallium flux FluoZin2, ouabain; baseline-ratio fluorescence slope, 10–20 s after thallium; thallium flux rate (normalised fluorescence) at 10 µM; 3,700 compounds, 46% hits; AID 1716;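 active = thallium flux rate significantly above the same plate's solvent-only control wells, beyond their mean plus 3 SD; inconclusive = the two replicate wells gave conflicting results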
# KCC2 ouabain – confirmation of human KCC2 modulators with ouabain. AID 1717. raw Tl+ flux slope (below DMSO = inhibition, above = activation) at 10 µM. shares compounds with Cl transport mod. HEK293-KCC2, thallium flux FluoZin2 fluorescence; bidirectional: low = inhibitor, high = activator. 3,700 compounds, 48% hits;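 active = thallium flux slope beyond 3 SD from same-plate DMSO control mean in most replicates, usually higher, sometimes lower; inconclusive = repeat tests gave conflicting results; inactive = no significant difference from controls in most replicates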;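 note: slope of initial-normalized fluorescence between seconds 10 and 20 after thallium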
# HEK293 Tl flux2 – counter-screen for KCC2 modulators: effect in parental HEK293 cells; shares compounds with Cl transport mod; thallium flux FluoZin-2 fluorescence slope; thallium flux slope at 10 µM; 3,700 compounds, 33% hits; AID 1718;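 active = thallium flux slope above the same plate's solvent-control mean plus 3 SD in both duplicate wells; inconclusive = duplicate wells that disagreed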;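 note: run without ouabain in cells lacking the KCC2 cotransporter; slope of fluorescence scaled to its starting value between 10 and 20 s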
# * marks the source's active call; other numbers are inactive results; i = inactive; ? = inconclusive; . = no result shown; [ ] = dose if it differs, or a comment.
SMILES,Cl transport mod,ROMK mod,14-3-3 Bad PPI,p47phox inh,WT yeast gro inh,RBBP9 inh,KCC2 sec1,KCC2 bumet counter,KCC2 sec2,HEK counter1,KCC2 ouabain,HEK293 Tl flux2
CCC(=O)Nc1nc(-c2ccccc2)ns1,2.47*,-0.774,-2.1,-18.7,10.5,-11.6,0.00726,0.00448,0.0321,0.00741,0.019,0.0104
COc1ccccc1NC(=O)c1sc2nc(-c3ccco3)ccc2c1N,.,-0.86,-2.0,7.9,29.3,4.7,.,.,.,.,.,.
FC(F)(F)c1ccc(Cl)c(-n2c(-c3cc(-c4ccco4)[nH]n3)n[nH]c2=S)c1,0.0984,.,4.3,11.1,.,-1.5,.,.,.,.,.,.
CCC(C)(C)n1nnnc1C(c1ccc(O)c(OC)c1)N1CCN(c2nc3ccccc3s2)CC1 (stereo unspecified),-4.29*,.,-2.6,-6.6,17.2,0.3,0.00798,0.00466,0.0228*,0.00701,0.0164*,0.00998
COC(=O)c1cc2c(ccn2-c2ccc(F)cc2)n1CC(=O)N1CCN(C(=O)c2ccco2)CC1,-6.69*,0.18,-10.7,-13.5,-3.3,-9.3,?,?,0.0279*,0.00953*,?,0.0104
COc1ccc([N+](=O)[O-])cc1N/C(=N/S(=O)(=O)c1ccccc1)c1ccccc1,-0.849,-0.303,8.6,9.6,4.9,-8.9,.,.,.,.,.,.
COc1ccc2[nH]c(=O)c(C(c3nnnn3CC3CCCO3)N3CCc4ccccc4C3)cc2c1 (stereo unspecified),-5.12*,.,.,.,9.7,0.8,0.00956,0.00698,0.029,0.00706,0.0296,0.0099
S=c1[nH]nc(-c2ccc3ccccc3n2)n1-c1cc(Cl)cc(Cl)c1,22.1*,0.545,-7.0,-1.8,59.6*,-5.7,0.0209*,0.0542*,0.0333,0.0387*,0.0509*,0.0126*
O=C(Nc1nc(-c2ccc(Cl)s2)cs1)c1cccs1,-0.34,.,-2.3,-45.0,71.7,0.1,.,.,.,.,.,.
O=C(Cn1c2ccccc2c(=O)c2ccccc21)N/N=C/c1ccc(N2CCCC2)c([N+](=O)[O-])c1,-0.727,.,98.5*[fluorescence artefact?],29.3,13.5,-2.8,.,.,.,.,.,.
CCOC(=O)N1CCC(NS(=O)(=O)c2ccc(NC(C)=O)c(Cl)c2)CC1,.,.,-2.3,-13.5,.,-4.4,.,.,.,.,.,.
Cc1cc(-c2n[nH]c(=S)n2/N=C/c2cccc(O)c2)n[nH]1,-0.0745,.,-2.5,4.8,.,-12.3,.,.,.,.,.,.
CCCCNC(=S)N(C)/N=C/c1ccc(OCc2ccc(C(=O)OC)cc2)c(OC)c1,-0.104,-0.55,-7.4,-8.6,-9.1,-6.9,.,.,.,.,.,.
O=C(Nc1ccc(OC(F)(F)F)cc1)c1[nH]ncc1[N+](=O)[O-],13*,-0.947,-14.0,-0.8,15.0,-2.8,0.00809,0.0204*,0.0328,0.0221*,?,0.0157*
CCOC(=O)c1c(N/N=C/c2ccncc2)n[nH]c1C,18*,0.662,10.5,-1.0,-7.0,-6.2,0.0161,0.00422,0.0301,?,0.0164,0.00915
O=S(=O)(Nc1nc2ccccc2nc1Nc1cccc(S(=O)(=O)N2CCCCC2)c1)c1ccccc1,-3.52*,.,-5.1,-28.5,-10.1,-3.2,0.0063,0.00677,0.0263,?,?,0.00974
COC(=O)c1[nH]c2ccc(C)cc2c1NS(=O)(=O)c1ccc(F)c(C)c1,-2.93*,.,-2.3,-5.4,-3.7,4.8,0.0113,?,0.0275,0.00789,0.0291,0.0102
CCc1ccc(-n2c(=O)c3c(C)c(C(=O)N(C)C)sc3n(CC(=O)NCc3ccco3)c2=O)cc1,3.8*,-0.0505,-5.3,-12.8,11.8,-6.7,0.0163,0.00455,0.0295,0.00761,0.0168,0.01
COc1ccc(Cc2noc(CN3CCN(Cc4csc(C)n4)CC3)n2)cc1OC,.,0.0661,-2.3,-4.5,-0.1,-5.2,.,.,.,.,.,.
Cc1ccc(NC(=S)NNc2ccc([N+](=O)[O-])cc2S(=O)(=O)Nc2ccccc2C(=O)O)cc1C,-6.13*,-1.12,0.2,8.5,16.9,0.1,0.00685,0.00468,0.0246*,?,0.0117*,?
O=C(c1ccccc1-c1ccccc1)N1CCN(c2ccccn2)CC1,-0.207,1.1,4.8,-6.7,2.5,4.8,.,.,.,.,.,.
COc1cc(-c2c(C#N)c(N)nc(SCc3ccncc3)c2C#N)cc(OC)c1OC,.,-1.17,6.3,-8.5,4.6,-5.5,0.00848,0.00652,0.0292,0.0072,?,?
O=C(Nc1nc(-c2ccccc2)ns1)c1cccs1,.,.,1.9,-15.1,-0.8,-6.3,0.00694,0.00497,0.0264,0.00692,0.0149*,0.00976
O=C(Cn1c2ccccc2c(=O)c2ccccc21)N/N=C/c1cc([N+](=O)[O-])ccc1N1CCCCCC1,.,-0.0371,.,-20.8,-9.0,-7.3,.,.,.,.,.,.
O=C(CSc1ccc(Cl)cc1)N1CCN(c2ncc(C(F)(F)F)cc2Cl)CC1,.,.,-5.1,-15.7,28.6,-9.0,.,.,.,.,.,.
SMILES,Cl transport mod,ROMK mod,14-3-3 Bad PPI,p47phox inh,WT yeast gro inh,RBBP9 inh,KCC2 sec1,KCC2 bumet counter,KCC2 sec2,HEK counter1,KCC2 ouabain,HEK293 Tl flux2
CSc1ncc(Cl)c(C(=O)C(C#N)c2nc3c(C)cc(C)cc3c(=O)[nH]2)n1 (stereo unspecified),5.05*,-0.137,25.1,-11.2,4.3,-6.0,0.007,0.0192*,0.0338,0.0163*,?,0.0152*
CC(C)OC(=O)CSc1ncnc2c1cnn2Cc1ccccc1,-3.55*,.,6.6,3.8,0.3,0.5,0.00957,0.00717,0.0318,0.0074,0.019,0.011
CCOc1ccc(OCC)c(NS(=O)(=O)c2cccc3nsnc23)c1,18.4*,.,-5.4,-4.4,8.8,-5.0,0.0133*,0.0726*,0.0349,0.0274*,0.0353*,0.0134*
COc1ccc(-c2nc(-c3cccs3)c(-c3cccs3)[nH]2)cc1OC,-0.719,-1.81,-13.1,-76.0,49.1,1.5,.,.,.,.,.,.
O=C(/C=C\c1ccccc1OC(=O)c1ccccc1F)c1cc2ccccc2o1,-0.0227,.,-1.9,-14.9,18.3,2.2,.,.,.,.,.,.
C=CCN1C(=O)/C(=c2\sc3nc(=O)c(Cc4ccccc4Cl)nn3c2=O)c2ccccc21,.,.,-12.5,-5.5,.,8.3,.,.,.,.,.,.
CCOc1ccccc1CNC(=O)C1CCN(c2nc3ccccc3o2)CC1,.,-1.5,4.4,-6.6,5.8,-10.5,0.0171,?,?,0.00696,0.0143,0.00966
Nc1nc(CN2CCN(C(=O)c3ccco3)CC2)nc(Nc2cccc(Cl)c2)n1,-0.863,-1.83,9.9,0.1,3.9,-14.7,.,.,.,.,.,.
CC(C)CSC1=NSC2=NC(=O)/C(=C\c3coc4ccccc4c3=O)C(=N)N12,i,.,-0.3,-72.8,13.8,-12.2,.,.,.,.,.,.
Cc1ccc(C23CC4CC(CC(NC(=O)NCCN(C)C)(C4)C2)C3)cc1,0.503,-2.3,9.7,6.3,-2.8,0.8,.,.,.,.,.,.
